These results are taken from ChEMBL document CHEMBL1134409, “Design, synthesis, and discovery of a novel CCR1 antagonist” (J Med Chem, 2001).

Bounds are passed on as bounds.

Test [1] concerns the target T1, C-C chemokine receptor type 1 (Mus musculus, UniProt P51675).
T1 sequence (P51675 whole entry): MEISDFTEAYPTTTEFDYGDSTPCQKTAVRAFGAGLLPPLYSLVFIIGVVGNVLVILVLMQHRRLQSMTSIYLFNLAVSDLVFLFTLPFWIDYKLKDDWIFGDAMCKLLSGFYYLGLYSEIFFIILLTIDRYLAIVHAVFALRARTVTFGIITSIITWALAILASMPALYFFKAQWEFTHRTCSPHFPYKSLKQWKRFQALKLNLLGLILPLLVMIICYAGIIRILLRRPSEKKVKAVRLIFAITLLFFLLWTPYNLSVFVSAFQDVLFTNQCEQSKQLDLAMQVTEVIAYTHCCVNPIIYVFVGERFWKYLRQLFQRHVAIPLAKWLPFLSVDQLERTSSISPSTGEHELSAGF
Nature of the test: Inhibitory activity against [125I]-MIP-1 alpha binding to mouse CCR1 receptors. An outline of the steps:
(§1)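 Whole-cell binding. CHO cells transfected with the CCR receptor were detached with PBS(-) containing 2 mM EDTA and resuspended in Krebs-Ringer phosphate buffer with 0.1% BSA and 0.1% glucose. 1 × 10^5 cells were incubated with 50 pM 125I-chemokine plus antagonist for 1 h at 37 °C to reach equilibrium. Nonspecific binding was taken with 100 nM unlabeled chemokine. Ice-cold buffer was then added.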

The target in test [2] is T2, C-C chemokine receptor type 1 (Homo sapiens, UniProt P32246).
T2 sequence (P32246 whole entry): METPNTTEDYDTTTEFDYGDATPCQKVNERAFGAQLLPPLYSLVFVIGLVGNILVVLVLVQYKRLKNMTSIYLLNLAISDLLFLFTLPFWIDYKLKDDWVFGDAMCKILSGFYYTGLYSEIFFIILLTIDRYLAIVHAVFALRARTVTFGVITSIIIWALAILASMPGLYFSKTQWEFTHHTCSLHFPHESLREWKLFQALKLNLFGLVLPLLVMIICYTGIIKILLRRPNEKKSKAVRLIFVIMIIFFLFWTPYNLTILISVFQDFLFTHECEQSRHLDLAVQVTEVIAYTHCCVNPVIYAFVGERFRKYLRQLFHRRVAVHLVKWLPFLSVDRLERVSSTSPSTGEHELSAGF
The test can be described thus: Inhibitory activity against [125I]-MIP-1 alpha binding to human CCR1 receptors. An outline of the steps: as §1

The IC50 is the concentration that inhibits the measured activity by half. A low value points to greater potency. For `CCCC[N+]1(CC2CCCCCCC2)CCC(NC(=O)C2c3ccccc3Oc3ccccc32)CC1` (stereo unspecified), the IC50 was 380 nM in test [1] and 5 nM in test [2].
For `O=C(NC1CCN(C/C2=C/CCCCCC2)CC1)C1c2cc(Br)ccc2Oc2ccc(Br)cc21` the same measures were 2500 nM and 150 nM.
As for `C=CC[N+]1(CC2CCCCCCC2)CCC(NC(=O)C2c3ccccc3Oc3ccccc32)CC1` (stereo unspecified), the half-maximal inhibitory concentration (IC50) in test [1] turned out to be 670 nM; in test [2], 9.7 nM.
The matching figures for `CC[N+]1(C/C2=C/CCCCCC2)CCC(NC(=O)C2c3cc(Br)ccc3Oc3ccc(Br)cc32)CC1` (stereo unspecified): 12 nM and 1.9 nM.
Turning to `O=C(NC1CCN(CC2CCCCCCC2)CC1)C(c1ccccc1)c1ccccc1`, the figures for the IC50 in test [1] and in test [2] were above 10000 nM and 1100 nM, respectively.
`O=C(NC1CCN(CC2CCCCCCC2)CC1)c1c2ccccc2cc2ccccc12`: the IC50 in test [1] and in test [2] was above 10000 nM in each case.
As to `CC[N+]1(CC2CCCCCCC2)CCC(NC(=O)C2c3cc(Br)ccc3Oc3ccc(Br)cc32)CC1` (stereo unspecified), the IC50 in test [1] is 140 nM; in test [2] it was 3.3 nM.
For `O=C(NC1CCN(Cc2ccc3ccccc3c2)CC1)C1c2ccccc2Oc2ccccc21` the same measures were above 10000 nM and above 10000 nM.
Turning to `O=C(NC1CCN(CC2CCCCCCC2)CC1)C1c2cc(Cl)ccc2Oc2ccc(Cl)cc21`, the IC50 in test [1] and in test [2] was above 10000 nM each time.
`O=C(NC1CCN(CC2CCCCC2)CC1)C1c2ccccc2Oc2ccccc21`: the values for the IC50 in test [1] and in test [2] were above 10000 nM and 200 nM, respectively.
Take `CCC[N+]1(C/C2=C/CCCCCC2)CCC(NC(=O)C2c3ccccc3Oc3ccccc32)CC1` (stereo unspecified): the IC50 in test [1] amounted to 270 nM; in test [2] it was 2.8 nM.
`CC[N+]1(CC2CCCCCCC2)CCC(NC(=O)C2c3ccccc3Oc3ccccc32)CC1` (stereo unspecified): the IC50 in test [1] came to 660 nM. This lies in the sub-micromolar range.
For `O=C(NC1CCN(CC2CCCCCCCCC2)CC1)C1c2ccccc2Oc2ccccc21`, the IC50 was above 10000 nM in test [1] and 800 nM in test [2].
For `O=C(NC1CCN(C/C2=C/CCCCCC2)CC1)C1c2cc(Cl)ccc2Oc2ccc(Cl)cc21` the same measures were 1900 nM and 240 nM.
With `O=C(NC1CC[N+](Cc2ccccc2)(CC2CCCCCCC2)CC1)C1c2ccccc2Oc2ccccc21` (stereo unspecified), the IC50 was found to be 1300 nM in test [1] and 370 nM in test [2].
The matching figures for `C[N+]1(CC2CCCCCCC2)CCC(NC(=O)c2c3ccccc3cc3ccccc23)CC1` (stereo unspecified): above 10000 nM and 1800 nM.
For `C[N+]1(C/C2=C/CCCCCC2)CCC(NC(=O)C2c3ccccc3Oc3ccccc32)CC1` (stereo unspecified) the same measures were 350 nM and 2.5 nM.
Turning to `CC[N+]1(C/C2=C/CCCCCC2)CCC(NC(=O)C2c3cc(Cl)ccc3Oc3ccc(Cl)cc32)CC1` (stereo in doubt; 2q), the IC50 was 12 nM in test [1] and 1.2 nM in test [2].
Regarding `O=C(NC1CCN(CC2CCCCCCC2)CC1)C1c2ccccc2Oc2ccccc21`, the results for the IC50 in test [1] and in test [2] were above 10000 nM and 140 nM, respectively.
In the case of `O=C(NC1CCN(C/C2=C/CCCCCC2)CC1)C1c2ccccc2Oc2ccccc21`, the IC50 was 590 nM in test [1] and 51 nM in test [2].
For the molecule `C[N+]1(CC2CCCCCCC2)CCC(NC(=O)C2c3cc(Cl)ccc3Oc3ccc(Cl)cc32)CC1` (stereo unspecified), the IC50 in test [1] worked out at 710 nM; in test [2] it was 17 nM.
Consider `CCC[N+]1(CC2CCCCCCC2)CCC(NC(=O)C2c3ccccc3Oc3ccccc32)CC1` (stereo unspecified), for which the IC50 is 270 nM in test [1] and 3.6 nM in test [2].
As for `CC[N+]1(C/C2=C/CCCCCC2)CCC(NC(=O)C2c3ccccc3Oc3ccccc32)CC1` (stereo unspecified), the IC50 in test [1] is 63 nM; in test [2], 2 nM.
On to `N#CC(CCCN1CCC(O)(c2ccc(Cl)cc2)CC1)(c1ccccc1)c1ccccc1` [BERLEX COMPOUND], for which the IC50 came out at 5000 nM in test [1] and 48 nM in test [2].
For `C[N+]1(CC2CCCCCCC2)CCC(NC(=O)C(c2ccccc2)c2ccccc2)CC1` (stereo unspecified) the same measures were above 10000 nM and 800 nM.
The matching figures for `O=C(NC1CCN(Cc2ccccc2)CC1)C1c2ccccc2Oc2ccccc21`: above 10000 nM and above 10000 nM.
Regarding `O=C(NC1CCN(CC2CCCCCCC2)CC1)C1c2cc(Br)ccc2Oc2ccc(Br)cc21`, the IC50 is above 10000 nM in test [1] and 5100 nM in test [2].
The matching figures for `CCCCCCN1CCC(NC(=O)C2c3ccccc3Oc3ccccc32)CC1`: above 10000 nM and 510 nM.
For `C[N+]1(CC2CCCCCCC2)CCC(NC(=O)C2c3ccccc3Oc3ccccc32)CC1` (stereo unspecified) the same measures were 2100 nM and 14 nM.
For `CC[N+]1(C/C2=C/CCCCCC2)CCC(NC(=O)C2c3cc(Cl)ccc3Oc3ccc(Cl)cc32)CC1` (stereo in doubt; 2q-2), the IC50 in test [1] was determined as 740 nM; in test [2], 47 nM.
For `O=C(NC1CCN(CC2CCCCCCC2)CC1)C(O)(c1ccccc1)c1ccccc1`, the IC50 in test [1] is above 10000 nM; in test [2] it was 1600 nM.
As for `C[N+]1(CC2CCCCCCC2)CCC(NC(=O)C2c3cc(Br)ccc3Oc3ccc(Br)cc32)CC1` (stereo unspecified), the IC50 in test [1] worked out at 240 nM.
Regarding `C[N+]1(CC2CCCCCCC2)CCC(NC(=O)C(O)(c2ccccc2)c2ccccc2)CC1` (stereo unspecified), the IC50 is above 10000 nM in test [1] and 2100 nM in test [2].
The matching figures for `CCC[N+]1(CC2CCCCCCC2)CCC(NC(=O)C2c3cc(Br)ccc3Oc3ccc(Br)cc32)CC1` (stereo unspecified): 140 nM and 3.1 nM.
